Experimental data reported in ChEMBL document CHEMBL1159060, “2-Dialkynyl derivatives of (N)-methanocarba nucleosides: 'Clickable' A(3) adenosine receptor-selective agonists” (Bioorg Med Chem, 2010).

Columns and labels:
Adenosine receptor A3 = target: T1, Adenosine receptor A3 (Homo sapiens, UniProt P0DMS8); assay: Displacement of I-AB-MECA from human recombinant adenosine A3 receptor expressed in CHO cells
T1 sequence (P0DMS8 whole entry): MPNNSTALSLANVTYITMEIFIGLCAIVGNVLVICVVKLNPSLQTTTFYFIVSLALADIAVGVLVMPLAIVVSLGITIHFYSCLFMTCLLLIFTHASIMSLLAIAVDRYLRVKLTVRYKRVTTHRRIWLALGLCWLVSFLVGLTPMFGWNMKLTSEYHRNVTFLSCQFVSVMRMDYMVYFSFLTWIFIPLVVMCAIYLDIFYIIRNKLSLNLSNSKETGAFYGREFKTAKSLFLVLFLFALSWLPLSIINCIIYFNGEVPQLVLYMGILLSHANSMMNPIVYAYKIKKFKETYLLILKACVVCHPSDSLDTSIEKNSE

[1] = target: T2, Adenosine receptor A1 (Homo sapiens) (UniProt P30542); assay: Displacement of [3H]NECA from human recombinant adenosine A1 receptor expressed in CHO cells at 10 uM by liquid scintillation counting; format: cell-based
T2 sequence (whole entry): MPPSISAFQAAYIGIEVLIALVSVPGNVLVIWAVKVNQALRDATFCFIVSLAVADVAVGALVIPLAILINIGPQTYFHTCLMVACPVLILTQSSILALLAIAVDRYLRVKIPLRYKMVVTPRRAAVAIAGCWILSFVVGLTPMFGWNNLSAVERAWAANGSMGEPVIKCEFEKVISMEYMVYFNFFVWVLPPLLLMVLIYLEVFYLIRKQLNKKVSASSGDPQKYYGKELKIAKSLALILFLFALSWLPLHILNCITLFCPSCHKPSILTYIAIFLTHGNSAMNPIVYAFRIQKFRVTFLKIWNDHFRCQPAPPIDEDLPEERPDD
Procedure, shortened: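 CHO membranes stably expressing hA1AR, pretreated with adenosine deaminase (3 units/mL, 30 min, 37 °C), 22 μg protein/tube. […] GF/B filtration, scintillation counting, percent inhibition at 10 μM.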

Adenosine receptor A2a [2] = target: T3, Adenosine receptor A2a (Homo sapiens, UniProt P29274); assay: Displacement of [3H]CGS21680 from human recombinant adenosine A2A receptor expressed in HEK293 cells at 10 uM by liquid scintillation counting; format: cell-based
Procedure, shortened: (§1)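 HEK293 membranes stably expressing hA2AAR (20 μg protein/tube), deaminase-treated (3 units/mL, 30 min, 37 °C). Competition against 10 nM [3H]CGS21680 in Tris-HCl 50 mM pH 7.5 with 10 mM MgCl2, 25 °C for 60 min. […] Filtered on GF/B, scintillation counted.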

[3] = target: T4, Adenosine receptor A2b (Homo sapiens) (UniProt P29275); assay: Agonist activity at human recombinant adenosine A2B receptor expressed in CHO cells assessed as stimulation of cAMP accumulation at 10 uM by liquid scintillation spectrophotometry relative to NECA
T4 sequence (whole entry): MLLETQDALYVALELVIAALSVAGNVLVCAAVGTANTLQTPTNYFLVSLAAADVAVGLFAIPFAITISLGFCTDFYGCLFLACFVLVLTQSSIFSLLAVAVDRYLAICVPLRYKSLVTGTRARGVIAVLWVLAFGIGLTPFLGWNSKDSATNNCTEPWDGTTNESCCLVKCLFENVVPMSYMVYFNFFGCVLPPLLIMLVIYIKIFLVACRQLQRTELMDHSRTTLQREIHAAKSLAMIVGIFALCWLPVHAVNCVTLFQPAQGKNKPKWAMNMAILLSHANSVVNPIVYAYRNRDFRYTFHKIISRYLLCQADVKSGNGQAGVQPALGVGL

Homo sapiens = organism: Homo sapiens; assay: Selectivity ratio of Ki for human adenosine A2A receptor to Ki for human adenosine A3 receptor
[4] = target: Adenosine receptors; A1 & A3 (Homo sapiens) (UniProt P30542+P0DMS8); assay: Selectivity for human adenosine A3 receptor over human adenosine A1 receptor
Adenosine receptor A2a [5] = target: T3, Adenosine receptor A2a; assay: Displacement of [3H]CGS21680 from human recombinant adenosine A2A receptor expressed in HEK293 cells by liquid scintillation counting; format: cell-based
Procedure, shortened: as §1

T3 sequence (P29274 whole entry): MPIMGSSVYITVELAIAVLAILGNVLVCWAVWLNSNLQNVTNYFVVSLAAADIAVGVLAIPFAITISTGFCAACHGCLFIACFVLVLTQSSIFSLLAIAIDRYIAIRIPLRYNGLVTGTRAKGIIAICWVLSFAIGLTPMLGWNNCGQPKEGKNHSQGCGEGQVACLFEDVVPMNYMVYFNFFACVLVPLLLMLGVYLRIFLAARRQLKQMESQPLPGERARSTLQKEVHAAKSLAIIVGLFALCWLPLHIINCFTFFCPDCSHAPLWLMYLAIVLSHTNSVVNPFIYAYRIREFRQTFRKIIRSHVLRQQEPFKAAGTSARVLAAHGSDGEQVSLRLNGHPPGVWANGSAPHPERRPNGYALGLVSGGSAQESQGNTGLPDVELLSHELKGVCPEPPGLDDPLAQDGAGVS

With `CNC(=O)[C@@]12C[C@@H]1[C@@H](n1cnc3c(NCc4cccc(Cl)c4)nc(C#CCCC(=O)NCCNC(=O)CCCCCNC(=O)CCCCC4SCC5NC(=O)NC54)nc31)[C@H](O)[C@@H]2O` (some centres not stated) the Ki (Adenosine receptor A3) was 0.0577 µM, the inhibition [1] was 12% and the inhibition (Adenosine receptor A2a [2]) was 47%.

`CNC(=O)[C@@]12C[C@@H]1[C@@H](n1cnc3c(NCc4cccc(Cl)c4)nc(C#CCCCCc4cn(Cc5ccc(-n6sccc6=O)cc5)nn4)nc31)[C@H](O)[C@@H]2O` was tested, and the inhibition [1] was 15% and the inhibition (Adenosine receptor A2a [2]) was 49%.

Compound `CCNC(=O)[C@H]1O[C@@H](n2cnc3c(N)ncnc32)[C@H](O)[C@@H]1O` has an Activity [3] of 100%.

`CNC(=O)[C@@]12C[C@@H]1[C@@H](n1cnc3c(NCc4cccc(Cl)c4)nc(C#CCCCCc4cn(-c5ccc(N=C=S)cc5)nn4)nc31)[C@H](O)[C@@H]2O` showed an inhibition [1] of 2% and an inhibition (Adenosine receptor A2a [2]) of 28%.

Compound `CNC(=O)[C@@]12C[C@@H]1[C@@H](n1cnc3c(NCc4cccc(Cl)c4)nc(C#CCCCCc4cn(CCNC(C)=O)nn4)nc31)[C@H](O)[C@@H]2O` has an Activity [3] of 19.4%, an inhibition [1] of 12% and a Ratio Ki (Homo sapiens) of 109.

`CNC(=O)[C@@]12C[C@@H]1[C@@H](n1cnc3c(NCc4cccc(Cl)c4)nc(C#CCCCCc4cn(-c5ccc(C(=O)O)cc5)nn4)nc31)[C@H](O)[C@@H]2O` was tested, and the inhibition [1] was 0% and the inhibition (Adenosine receptor A2a [2]) was 40%.

Work on `CNC(=O)[C@@]12C[C@@H]1[C@@H](n1cnc3c(NCc4cccc(Cl)c4)nc(C#CCCCCc4cn(-c5ccc(N)cc5)nn4)nc31)[C@H](O)[C@@H]2O` yielded an inhibition [1] of 3%.

Work on `C#CCCCCC#Cc1nc(NCc2cccc(Cl)c2)c2ncn([C@H]3[C@H](O)[C@H](O)[C@]4(C(=O)NC)C[C@H]34)c2n1` yielded a Ki (Adenosine receptor A3) of 0.0294 µM, an inhibition [1] of 31% and a Selectivity ratio [4] greater than 400. The Ratio Ki (Homo sapiens) was 300 and the Ki (Adenosine receptor A2a [5]) was 7.04 µM.

`CNC(=O)[C@@]12C[C@@H]1[C@@H](n1cnc3c(NCc4cccc(Cl)c4)nc(C#CCCC(=O)NCCNC(=O)CCCCC4SCC5NC(=O)NC54)nc31)[C@H](O)[C@@H]2O` (some centres not stated) gave a Ki (Adenosine receptor A3) of 0.0364 µM, an inhibition [1] of 1% and an inhibition (Adenosine receptor A2a [2]) of 51%.

`CNC(=O)[C@@]12C[C@@H]1[C@@H](n1cnc3c(NCc4cccc(Cl)c4)nc(C#CCCCCc4cn(CCCCN)nn4)nc31)[C@H](O)[C@@H]2O` gave an inhibition [1] of 13%.

With `CNC(=O)[C@@]12C[C@@H]1[C@@H](n1cnc3c(NCc4cccc(Cl)c4)nc(C#CCCCCc4cn(CCCCCCNC(=O)c5ccc(-c6c7ccc(=N)c(S(=O)(=O)O)c-7oc7c(S(=O)(=O)O)c(N)ccc67)c(C(=O)O)c5)nn4)nc31)[C@H](O)[C@@H]2O` the Ki (Adenosine receptor A3) was 0.416 µM, the inhibition (INH) [1] was 0% and the inhibition (Adenosine receptor A2a [2]) was 23%.

`C#CCCCC#Cc1nc(NCc2cccc(Cl)c2)c2ncn([C@@H]3[C@H](O)[C@H](O)[C@]4(C(=O)NC)C[C@H]34)c2n1` was tested, and the Ki (Adenosine receptor A3) was 0.0236 µM, the inhibition [1] was 36% and the Selectivity ratio [4] was greater than 400. For the same compound, the Ratio Ki (Homo sapiens) was 300 and the Ki (Adenosine receptor A2a [5]) was 4.33 µM.

`CNC(=O)[C@@]12C[C@@H]1[C@@H](n1cnc3c(NCc4cccc(Cl)c4)nc(C#CCCCCc4cn(C56CC7CC(CC(C7)C5)C6)nn4)nc31)[C@H](O)[C@@H]2O` showed an Activity [3] of 36.5%, an inhibition [1] of 22% and a Ratio Ki (Homo sapiens) of 500.

`CNC(=O)[C@@]12C[C@@H]1[C@@H](n1cnc3c(NCc4cccc(Cl)c4)nc(C#CCCCCc4cn(CCCCCCNC5SCC6NC(=O)NC65)nn4)nc31)[C@H](O)[C@@H]2O` (some centres not stated) showed a Ki (Adenosine receptor A3) of 0.285 µM, an inhibition (INH) [1] of 0% and an inhibition (Adenosine receptor A2a [2]) of 27%.

`CNC(=O)[C@@]12C[C@@H]1[C@@H](n1cnc3c(NCc4cccc(Cl)c4)nc(-c4nnn(-c5ccc(N=C=S)cc5)c4CCCCc4cn(-c5ccc(N=C=S)cc5)nn4)nc31)[C@H](O)[C@@H]2O` gave an inhibition [1] of 4% and an inhibition (Adenosine receptor A2a [2]) of 40%.

For `CCN1\C(=C/C=C/C=C/C2=[N+](CCCCCC(=O)NCCNC(=O)CCC#Cc3nc(NCc4cccc(Cl)c4)c4ncn([C@H]5[C@H](O)[C@H](O)[C@]6(C(=O)NC)C[C@H]56)c4n3)c3ccc(S(=O)(=O)[O-])cc3C2(C)C)C(C)(C)c2cc(S(=O)(=O)O)ccc21`, the inhibition [1] was 36% and the Ki (Adenosine receptor A2a [5]) was 4.73 µM.

`CNC(=O)[C@@]12C[C@@H]1[C@@H](n1cnc3c(NCc4cccc(Cl)c4)nc(C#CCCCCc4cn(CCCCNC(C)=O)nn4)nc31)[C@H](O)[C@@H]2O` showed an inhibition [1] of 17%.
